From ChEMBL document CHEMBL1137076, “New arylpiperazine 5-HT(1A) receptor ligands containing the pyrimido[2,1-f]purine fragment: synthesis, in vitro, and in vivo pharmacological evaluation” (J Med Chem, 2004)
Where “and” joins values, the source holds several entries; their conditions need not be identical. Equal entries are not always repeated.

Tests used:
[1] = system: Rattus norvegicus; experiment: Effect of Compound administered 60 min before the test in the conflict drinking test in rat (n = 8 rats/group) at 2.5 mg/kg; assay type: functional
Procedure, shortened: (§1)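 Male Wistar rats (250-300 g), compound suspended in 1% aqueous Tween 80, given ip (2 mL/kg) 60 min before test. Rats adapted 10 min to chamber, water-deprived 24 h, readapted 10 min with bottle, 30 min home-cage drinking, deprived another 24 h. After 30 s free drinking, licks punished by 0.5 mA shock; shocks accepted in 5 min counted. n=8/group; ANOVA with Dunnett test.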

[2] = system: Rattus norvegicus; experiment: Effect of Compound administered 60 min before the test in the conflict drinking test in rat (n = 8 rats/group) at 5 mg/kg; assay type: functional; procedure, shortened: as §1
[3] = target: T1, 5-hydroxytryptamine receptor 1A (Rattus norvegicus, UniProt P19327); experiment: Ability to bind to central serotonin 5-hydroxytryptamine 1A receptor in vitro in hippocampus of the rat brain using [3H]8-OH-DPAT radioligand; assay type: tissue-based
T1 sequence (P19327 whole entry): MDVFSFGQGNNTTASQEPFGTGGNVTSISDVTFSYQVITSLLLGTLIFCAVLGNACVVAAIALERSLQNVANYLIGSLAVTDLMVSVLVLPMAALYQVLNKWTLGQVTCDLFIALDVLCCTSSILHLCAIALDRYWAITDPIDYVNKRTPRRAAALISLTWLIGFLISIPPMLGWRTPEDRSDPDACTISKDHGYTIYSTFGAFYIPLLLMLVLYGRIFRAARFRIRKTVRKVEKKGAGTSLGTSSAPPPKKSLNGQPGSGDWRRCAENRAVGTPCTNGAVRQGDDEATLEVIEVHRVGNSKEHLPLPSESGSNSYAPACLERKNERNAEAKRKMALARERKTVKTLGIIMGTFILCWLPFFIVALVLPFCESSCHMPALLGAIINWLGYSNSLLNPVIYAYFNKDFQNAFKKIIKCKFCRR
Procedure, shortened: (§2)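 Competition binding in rat brain tissue: hippocampus with [3H]-8-OH-DPAT (5-HT1A); cortex with [3H]-ketanserin (5-HT2A) or [3H]-prazosin (α1). Ki from at least three experiments using 10–14 concentrations (10⁻¹⁰–10⁻⁵ M), each in triplicate.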

[4] = target: 5-hydroxytryptamine receptor 2A (Rattus norvegicus, UniProt P14842); experiment: Ability to bind to central serotonin 5-hydroxytryptamine 2A receptor in vitro in cortex of the rat brain using [3H]ketanserin radioligand; assay type: tissue-based; procedure, shortened: as §2
[5] = target: T2, Adrenergic receptor alpha-1 (Rattus norvegicus, UniProt P15823+P23944+P43140); experiment: Ability to bind to alpha-1 adrenergic receptor in vitro in cortex of the rat brain using [3H]prazosin radioligand; assay type: tissue-based; procedure, shortened: as §2
T2 sequence (P15823 whole entry): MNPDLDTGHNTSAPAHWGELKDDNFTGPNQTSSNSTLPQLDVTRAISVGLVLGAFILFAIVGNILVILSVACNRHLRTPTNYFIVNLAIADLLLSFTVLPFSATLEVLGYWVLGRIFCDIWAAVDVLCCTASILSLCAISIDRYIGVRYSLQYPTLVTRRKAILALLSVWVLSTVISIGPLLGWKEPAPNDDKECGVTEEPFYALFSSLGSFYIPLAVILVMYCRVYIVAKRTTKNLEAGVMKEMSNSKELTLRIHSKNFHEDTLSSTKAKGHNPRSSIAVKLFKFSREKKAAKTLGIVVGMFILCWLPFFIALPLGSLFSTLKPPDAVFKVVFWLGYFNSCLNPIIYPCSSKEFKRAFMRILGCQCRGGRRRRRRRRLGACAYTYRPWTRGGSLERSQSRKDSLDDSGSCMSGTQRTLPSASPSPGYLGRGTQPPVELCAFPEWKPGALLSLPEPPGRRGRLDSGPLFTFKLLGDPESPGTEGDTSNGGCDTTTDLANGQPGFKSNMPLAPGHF
T2 sequence (P23944 whole entry): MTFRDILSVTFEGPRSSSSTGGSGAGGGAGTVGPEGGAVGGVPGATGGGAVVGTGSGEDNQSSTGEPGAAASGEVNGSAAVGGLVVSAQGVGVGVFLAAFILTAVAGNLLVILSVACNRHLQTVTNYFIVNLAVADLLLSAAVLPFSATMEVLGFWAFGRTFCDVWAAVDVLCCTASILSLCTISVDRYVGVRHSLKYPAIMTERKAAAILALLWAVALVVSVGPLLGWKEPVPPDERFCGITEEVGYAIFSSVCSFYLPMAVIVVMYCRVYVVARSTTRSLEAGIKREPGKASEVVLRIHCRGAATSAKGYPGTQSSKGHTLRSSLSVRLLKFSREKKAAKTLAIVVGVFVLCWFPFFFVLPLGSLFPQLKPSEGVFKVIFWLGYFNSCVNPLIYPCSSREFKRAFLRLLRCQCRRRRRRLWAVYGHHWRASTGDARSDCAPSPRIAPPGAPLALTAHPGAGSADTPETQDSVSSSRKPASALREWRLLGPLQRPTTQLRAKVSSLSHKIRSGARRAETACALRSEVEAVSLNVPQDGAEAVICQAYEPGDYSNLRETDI
T2 sequence (P43140 whole entry): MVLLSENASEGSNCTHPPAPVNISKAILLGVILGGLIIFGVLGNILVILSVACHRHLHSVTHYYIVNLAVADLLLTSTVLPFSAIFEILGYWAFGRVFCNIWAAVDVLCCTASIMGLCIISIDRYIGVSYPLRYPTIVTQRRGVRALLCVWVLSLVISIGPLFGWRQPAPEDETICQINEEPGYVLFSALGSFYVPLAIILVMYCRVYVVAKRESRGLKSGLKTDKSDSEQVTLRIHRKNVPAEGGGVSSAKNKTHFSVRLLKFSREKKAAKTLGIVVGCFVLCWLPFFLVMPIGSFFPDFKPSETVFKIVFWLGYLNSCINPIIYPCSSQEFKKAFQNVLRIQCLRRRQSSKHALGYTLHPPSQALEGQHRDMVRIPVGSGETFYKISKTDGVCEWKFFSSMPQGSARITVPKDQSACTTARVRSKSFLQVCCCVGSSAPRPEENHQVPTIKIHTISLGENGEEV

[6] = target: D(2) dopamine receptor (Rattus norvegicus, UniProt P61169); experiment: Ability to bind to Dopamine receptor D2 in vitro in rat sriatal membranes using [3H]spiperone radioligand; assay type: cell membranes
Procedure, shortened: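 Rat striatal membranes with [3H]spiperone; ketanserin 50 nM in buffer to block 5-HT2A binding; nonspecific binding with (±)-butaclamol 5 μM; 50 mM potassium phosphate pH 7.4; 37 °C, 30 min; vacuum filtration onto glass fiber, scintillation counting. Ki via Cheng-Prusoff from ≥3 experiments, 10 concentrations in triplicate.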

[7] = target: T3, 5-hydroxytryptamine receptor 1A (Mus musculus) (UniProt Q64264); experiment: The hypothermia produced in mice was regarded as a measure of presynaptic 5-HT1A receptor agonistic activity; Agonist; assay type: functional; conditions: filed as agonist
T3 sequence (whole entry): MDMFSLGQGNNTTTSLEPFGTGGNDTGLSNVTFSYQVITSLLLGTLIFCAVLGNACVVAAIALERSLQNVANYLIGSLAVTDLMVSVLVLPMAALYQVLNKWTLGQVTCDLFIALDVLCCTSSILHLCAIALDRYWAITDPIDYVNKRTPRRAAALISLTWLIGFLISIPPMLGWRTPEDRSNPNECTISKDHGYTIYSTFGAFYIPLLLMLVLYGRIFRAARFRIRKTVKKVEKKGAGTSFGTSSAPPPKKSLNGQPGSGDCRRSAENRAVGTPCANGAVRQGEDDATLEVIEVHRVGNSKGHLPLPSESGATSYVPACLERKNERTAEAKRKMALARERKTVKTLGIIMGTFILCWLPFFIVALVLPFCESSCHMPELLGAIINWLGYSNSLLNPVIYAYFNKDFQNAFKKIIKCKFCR

[8] = target: 5-hydroxytryptamine receptor 1A (Rattus norvegicus) (UniProt P19327); experiment: Ability inhibit symptoms induced by 8-OH-DPAT was regarded as postsynaptic 5-HT1A receptor antagonistic activity; Antagonist; conditions: filed as antagonist
[9] = system: Rattus norvegicus; experiment: Effect of compound administered 60 min before the test in the forced swimming test in Rat (8 rats per group) at 20 mg/kg; assay type: functional
Procedure, shortened: (§3)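 Male Wistar rats, n=8/group; forced swim per Porsolt: 15 min pretest in cylinders with 15 cm water at 25 °C, retest 24 h later; total immobility over 5 min. Drug ip 60 min before test; imipramine in saline, test compound suspended in 1% Tween 80; Dunnett test vs vehicle.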

[10] = system: Rattus norvegicus; experiment: Effect of compound administered 60 min before the test in the forced swimming test in Rat (8 rats per group) at 30 mg/kg; assay type: functional; procedure, shortened: as §3
[11] = system: Rattus norvegicus; experiment: Effect of compound administered 60 min before the test in the forced swimming test in Rat (8 rats per group) at 40 mg/kg; assay type: functional; procedure, shortened: as §3
[12] = target: 5-hydroxytryptamine receptor 2A (Mus musculus) (UniProt P35363); experiment: The ability to antagonize head twitches in mice, observed after administration of (+/-)- DOI, was used to evaluate 5-HT2A receptor antagonistic property; Antagonist; assay type: functional, organism-based; conditions: filed as antagonist
Procedure, shortened: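 Male Albino Swiss mice habituated 20 min in glass cages; compounds ip (1% Tween 80) 60 min before (±)-DOI 2.5 mg/kg; head twitches counted for 20 min after DOI. ID50 by Litchfield-Wilcoxon.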

[13] = species on record: Mus musculus; experiment: Ability to inhibit 8-OH-DPAT-induced hypothermia was taken as a measure of presynaptic antagonistic activity; Antagonist; assay type: functional, organism-based; conditions: filed as antagonist
[14] = system: Rattus norvegicus; experiment: Effect of compound administered 60 min before the test in the forced swimming test in Rat (8 rats per group) at 10 mg/kg; assay type: functional; procedure, shortened: as §3
[15] = system: Rattus norvegicus; experiment: Effect of compound administered 60 min before the test in the forced swimming test in Rat (8 rats per group) at 5 mg/kg; assay type: functional; procedure, shortened: as §3

Chain of 5-hydroxytryptamine receptor 2A (Mus musculus) (P35363 whole entry): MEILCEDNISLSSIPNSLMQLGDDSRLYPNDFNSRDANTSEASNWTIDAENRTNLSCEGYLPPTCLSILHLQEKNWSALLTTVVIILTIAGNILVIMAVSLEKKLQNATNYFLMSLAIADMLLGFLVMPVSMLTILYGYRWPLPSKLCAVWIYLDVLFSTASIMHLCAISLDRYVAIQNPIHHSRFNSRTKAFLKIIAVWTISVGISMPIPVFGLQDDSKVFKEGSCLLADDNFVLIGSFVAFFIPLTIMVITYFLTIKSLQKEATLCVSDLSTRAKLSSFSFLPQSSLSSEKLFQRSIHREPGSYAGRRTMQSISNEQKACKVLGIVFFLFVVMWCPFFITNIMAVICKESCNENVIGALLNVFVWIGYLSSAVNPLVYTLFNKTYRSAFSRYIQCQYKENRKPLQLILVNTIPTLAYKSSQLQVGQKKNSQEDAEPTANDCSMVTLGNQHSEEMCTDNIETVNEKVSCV
Chain of D(2) dopamine receptor (P61169 whole entry): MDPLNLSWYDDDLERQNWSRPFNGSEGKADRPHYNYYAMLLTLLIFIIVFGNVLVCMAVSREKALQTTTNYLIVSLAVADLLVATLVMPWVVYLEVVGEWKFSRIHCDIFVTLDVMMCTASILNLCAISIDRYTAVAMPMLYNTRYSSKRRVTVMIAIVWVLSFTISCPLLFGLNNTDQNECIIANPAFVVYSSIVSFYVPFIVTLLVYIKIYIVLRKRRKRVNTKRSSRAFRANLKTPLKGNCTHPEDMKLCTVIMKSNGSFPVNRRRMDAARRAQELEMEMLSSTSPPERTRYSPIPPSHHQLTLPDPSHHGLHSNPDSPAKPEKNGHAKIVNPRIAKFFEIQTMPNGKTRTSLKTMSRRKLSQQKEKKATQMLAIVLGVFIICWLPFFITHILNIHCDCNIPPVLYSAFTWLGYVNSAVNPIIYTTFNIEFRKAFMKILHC
Chain of 5-hydroxytryptamine receptor 2A (P14842 whole entry): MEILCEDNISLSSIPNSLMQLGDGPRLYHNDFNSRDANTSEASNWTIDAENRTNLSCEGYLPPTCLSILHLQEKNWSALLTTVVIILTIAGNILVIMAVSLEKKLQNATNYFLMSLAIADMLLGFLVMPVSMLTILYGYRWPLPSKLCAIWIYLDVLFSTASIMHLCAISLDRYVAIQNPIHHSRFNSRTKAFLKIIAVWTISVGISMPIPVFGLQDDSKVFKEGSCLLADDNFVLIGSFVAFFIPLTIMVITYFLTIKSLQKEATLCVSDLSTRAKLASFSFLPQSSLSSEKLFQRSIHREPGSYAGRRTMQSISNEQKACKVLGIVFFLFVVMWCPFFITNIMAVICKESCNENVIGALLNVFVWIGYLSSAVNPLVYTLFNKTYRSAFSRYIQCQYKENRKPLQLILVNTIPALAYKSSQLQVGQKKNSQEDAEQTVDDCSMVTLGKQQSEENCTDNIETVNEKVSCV

Structure (SMILES) | Ki [3] [nM] | Ki [4] [nM] | Ki [5] [nM] | Ki [6] [nM] | Functional profile [7] | Functional profile [8] | further results
CN1C(=O)CN=C(c2ccccc2)c2cc(Cl)ccc21 [DIAZEPAM] | – | – | – | – | – | – | Effect [1]: 306.5% and 685.7%; No. of shocks accepted/5 min [1]: 23.6 and 52.8; Effect [2]: 533.8%; No. of shocks accepted/5 min [2]: 41.1
COc1ccccc1N1CCN(CCCNc2nc3nc4c(c(=O)n(C)c(=O)n4C)n3cc2Br)CC1 | 36 | 880 | 38 | 325 | Agonist | Antagonist | –
CN(C)CCCN1c2ccccc2CCc2ccccc21 [IMIPRAMINE] | – | – | – | – | – | – | Effect [9]: 81.9%; Immobility time [9]: 155 s; Effect [10]: 63.3%; Immobility time [10]: 120.4 s; Effect [11]: 52.7%; Immobility time [11]: 99.7 s
Cn1c(=O)c2c(nc3n(CCCN4CCN(c5ccccc5)CC4)c(=O)ccn23)n(C)c1=O | 25 | 4680 | – | – | – | – | –
Cn1c(=O)c2c(nc3nc(NCCCN4CCN(c5cccc(Cl)c5)CC4)c(Br)cn32)n(C)c1=O | 49 | 85 | 46 | 264 | Agonist | Antagonist | Functional profile [12]: Antagonist
Cn1c(=O)c2c(nc3nc(NCCCN4CCN(c5ccccc5)CC4)ccn32)n(C)c1=O | 19 | 72 | 25 | 430 | – | Antagonist | Functional profile [13]: Antagonist; Functional profile [12]: Antagonist
COc1ccccc1N1CCN(CCNc2nc3nc4c(c(=O)n(C)c(=O)n4C)n3cc2Br)CC1 | 62 | 86 | 62 | 226 | Agonist | Antagonist | –
Cn1c(=O)c2c(nc3nc(NCCCN4CCN(c5ccccc5)CC4)c(Br)cn32)n(C)c1=O | 11 | 297 | 11 | 414 | Agonist | – | Effect [14]: 64.4%; Immobility time [14]: 153.1 s; Effect [9]: 69.6%; Immobility time [9]: 165.6 s; Effect [15]: 73.1%; Immobility time [15]: 173.9 s; Effect [2]: 491.9%; No. of shocks accepted/5 min [2]: 36.4
Cn1c(=O)c2c(nc3nc(NCCN4CCN(c5cccc(Cl)c5)CC4)c(Br)cn32)n(C)c1=O | 68 | 64 | – | 165 | – | Antagonist | Functional profile [12]: Antagonist
COc1ccccc1N1CCN(CCCNc2ccn3c(n2)nc2c3c(=O)n(C)c(=O)n2C)CC1 | 34 | 835 | 33 | 1170 | – | Antagonist | –
Cn1c(=O)c2c(nc3nc(NCCN4CCN(c5ccccc5)CC4)c(Br)cn32)n(C)c1=O | 87 | 440 | – | 1240 | – | Antagonist | –
Cn1c(=O)c2c(nc3n2CCCN3CCCCN2CCN(c3ccccc3)CC2)n(C)c1=O | 2.1 | 243 | – | – | – | – | –
COc1ccccc1N1CCN(CCCN2CCCn3c2nc2c3c(=O)n(C)c(=O)n2C)CC1 | 17.2 | 562 | – | – | – | – | –
Cn1c(=O)c2c(nc3nc(NCCCN4CCN(c5cccc(Cl)c5)CC4)ccn32)n(C)c1=O | 46 | 56 | 21 | 94 | Agonist | Antagonist | Functional profile [12]: Antagonist
COc1ccccc1N1CCN(CCNc2ccn3c(n2)nc2c3c(=O)n(C)c(=O)n2C)CC1 | 1.1 | 246 | 58 | 1330 | – | Antagonist | Functional profile [13]: Antagonist
COc1ccccc1N1CCN(CCCn2c(=O)ccn3c4c(=O)n(C)c(=O)n(C)c4nc23)CC1 | 10.4 | 3880 | – | – | – | – | –
Cn1c(=O)c2c(nc3nc(NCCN4CCN(c5cccc(Cl)c5)CC4)ccn32)n(C)c1=O | 23 | 234 | 29 | 182 | Agonist | Antagonist | –
